Results: the RNAGym collection of RNA variant scans (doi:10.1126/science.aae0568)
This sample holds only a part of the variants without activity.

B1: tRNA (parent)
chain: GUUCCGUUGGCGUAAUGGUAACGCGUCUCCCUCCUAAGGAGAAGACUGCGGGUUCGAGUCCCGUACGGAACG

Variants of: B1
Assay: yeast fitness relative to wild type (ratio to wild type); higher = fitter; tRNA-Arg(CCU), competitive growth, 37 C, YPD
Procedure, shortened: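 For this measurement, the tRNA-Arg(CCU) gene was varied by chemical synthesis at a 3% per-site mutation rate across 69 sites, and each variant was placed at the native genomic locus in Saccharomyces cerevisiae. The pooled strains went through a 24-hour competition in YPD at 37°C in six parallel replicates, with amplicons from start and end populations read by 100-nucleotide paired-end sequencing. Darwinian fitness relative to wild type followed from the change in each genotype's frequency. Genotypes needed ≥ 100 starting reads, and estimates < 0.5 were set to 0.5.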

Variant	yeast fitness
U16G A70C	0.911
U16G A70G	1.03
U16G C22G	1
U16G C22G A43C	0.587
U16G C22G A43G C46G G56C A69G	≤ 0.5
U16G C22G A70G	0.767
U16G C22G C34G G50C A69U	0.528
U16G C22G C46G	0.657
U16G C22G G67C	0.709
U16G C22U A37U G50C	≤ 0.5
U16G C24G A37U	≤ 0.5
U16G C24G C27A	≤ 0.5
U16G C24G U26A G50A	0.581
U16G C24G U59A	≤ 0.5
U16G C24U	0.822
U16G C24U C29G C49G A65G	0.601
U16G C24U C29G U35C G50A C62A	≤ 0.5
U16G C24U C29G U35C G50A C66U	≤ 0.5
U16G C24U C49G G63C	≤ 0.5
U16G C24U G44A C46G	≤ 0.5
U16G C27A C31G A42G C61A	0.543
U16G C27G C49A C60A	≤ 0.5
U16G C27G U54C	0.633
U16G C29G C33U G39A C49U	≤ 0.5

Variant	yeast fitness
U16G C29G C62G	≤ 0.5
U16G C29G C62U	≤ 0.5
U16G C30A A65G	0.564
U16G C30U	0.777
U16G C31A	0.985
U16G C31G A45U	0.974
U16G C31G A65C	≤ 0.5
U16G C31G C66U	0.586
U16G C31G G63C A65U	≤ 0.5
U16G C31U A42U G56C	≤ 0.5
U16G C31U G51C A65C	≤ 0.5
U16G C31U G58A	0.633
U16G C34U	0.63
U16G C34U A57G A69C	≤ 0.5
U16G C34U C46G U59A	≤ 0.5
U16G C34U C60A A70C	≤ 0.5
U16G C46A	0.754
U16G C46A C66A	≤ 0.5
U16G C46G	1.06
U16G C46U A69C	1.07
U16G C49G	0.636
U16G C49U	0.916
U16G C49U C60A C61A	≤ 0.5
U16G C49U G52A G63A	0.632

Variant	yeast fitness
U16G C55G	0.544
U16G C55U	0.817
U16G C55U G67C	≤ 0.5
U16G C60U	0.772
U16G C61G A65U	≤ 0.5
U16G G17A C33A	0.539
U16G G18A A21U A40C G58C A65C C66G	≤ 0.5
U16G G23A A40C	≤ 0.5
U16G G23A A40C C66U	≤ 0.5
U16G G23C G48A C61A	0.577
U16G G23C G48A C61A C66U	0.54
U16G G39A A45C C61A	0.617
U16G G39A A45C G67A	≤ 0.5
U16G G39A C61G	≤ 0.5
U16G G41C	0.604
U16G G44A	0.994
U16G G44A G56A	0.663
U16G G44C C62A	0.875
U16G G44C C62U	0.566
U16G G44C G68A A69U	0.609
U16G G48A G68A	1.09
U16G G48C	0.835
U16G G56U	0.706
U16G G63C	0.694

Variant	yeast fitness
U16G G68U	0.853
U16G U19C U28C	0.986
U16G U19G C33U A40C G41A A43C C61G	≤ 0.5
U16G U26A C34U C62A	≤ 0.5
U16G U26C C49G	≤ 0.5
U16G U26G A36G	0.58
U16G U26G A36G G67U G68C	≤ 0.5
U16G U26G C29A A57C	≤ 0.5
U16G U26G U54G	0.743
U16G U28A A42G	0.665
U16G U28A G52C U54A C66U	≤ 0.5
U16G U28C G51A C55G	≤ 0.5
U16G U28G C34U G63C	0.608
U16G U32C A70G	0.984
U16G U32G C46U	≤ 0.5
U16G U35A A45C G52A	≤ 0.5
U16G U35A G51C C61U	≤ 0.5
U16G U35C G56C	≤ 0.5
U16G U47A	0.781
U16G U47A G52A	≤ 0.5
U16G U53A U59A C66A	≤ 0.5
U16G U54A C55U C66A	0.58
U16G U54C	0.704
U16G U54C A69C	0.718

Variant	yeast fitness
U16G U54C C60A	≤ 0.5
U16G U59C C60G	≤ 0.5
G17A A20C C49G	≤ 0.5
G17A A20C G25A G68C	≤ 0.5
G17A A20G	0.793
G17A A20G A42U	0.644
G17A A20G A57C	0.558
G17A A20G C27G A36C U53A	0.639
G17A A20G C31U U35C A57G	0.573
G17A A20G C34A A40G C66U	≤ 0.5
G17A A20G U28A U35A	0.561
G17A A20U C24U	0.547
G17A A20U C24U A65U	≤ 0.5
G17A A20U C24U U53A	≤ 0.5
G17A A21C C27U C33A A37C	0.566
G17A A21C C29G	0.626
G17A A21C C29U G48A	0.652
G17A A21C C31U	≤ 0.5
G17A A21C U32C	≤ 0.5
G17A A21C U53A	≤ 0.5
G17A A21G	0.765
G17A A21G C22A A40U C61U	≤ 0.5
G17A A21G G23A C27G A37U G44A C49U	≤ 0.5
G17A A21U C34G G38C G56C	≤ 0.5

Variant	yeast fitness
G17A A36C	0.558
G17A A36C A37U A43C C46U C49G G50A	0.59
G17A A36G G44A U47C A70U	≤ 0.5
G17A A36U C49U C62U	≤ 0.5
G17A A37C A65C	≤ 0.5
G17A A37C G52C G56C C60A U64A	≤ 0.5
G17A A37C U54A C55A C66G	≤ 0.5
G17A A37G A43C	≤ 0.5
G17A A37U G38A	≤ 0.5
G17A A40G	0.722
G17A A40U A42C C49A C66A	≤ 0.5
G17A A40U G48A	≤ 0.5
G17A A40U G58C	0.672
G17A A42C	0.645
G17A A42C A65G	≤ 0.5
G17A A42G A70C	≤ 0.5
G17A A42U A57U	≤ 0.5
G17A A42U A57U C61G	0.591
G17A A42U C55U C62A	≤ 0.5
G17A A43C	0.698
G17A A43C C49U U54A G56C A65U A70C	0.565
G17A A43G	0.735
G17A A43G A45G G48A C62G	≤ 0.5
G17A A43U	0.81

Variant	yeast fitness
G17A A45C	0.735
G17A A45C G63C C66U	≤ 0.5
G17A A45U	0.763
G17A A45U G52A C61U	≤ 0.5
G17A A57C	0.581
G17A A57C G63A G67A	≤ 0.5
G17A A65C	0.733
G17A A65G	0.884
G17A A69U	0.809
G17A C22A	0.645
G17A C22A A45C C46U C61A	≤ 0.5
G17A C22A A45C G63C C66U	≤ 0.5
G17A C22A A45U A70U	≤ 0.5
G17A C22A A45U C66U	≤ 0.5
G17A C22A C60U C61U	≤ 0.5
G17A C22A G63A	≤ 0.5
G17A C22G	0.837
G17A C22G C27A C62G	≤ 0.5
G17A C22G C29U	≤ 0.5
G17A C22G C31G C33G	≤ 0.5
G17A C22U A37C C55U	≤ 0.5
G17A C22U A43U	0.639
G17A C22U A45G	≤ 0.5
